Measurements from PMC4944842 (Molecular cancer therapeutics, 2010).

Key:
[1] = test system: HER2-positive, PIK3CA-mutant BT474 human breast cancer xenografts; assay: Antitumor activity in human tumor xenograft; type: in vivo, mice; details: 40 mg/kg bid × 5 of 7 days
Summary of the method: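 BT474 cells (5 × 10⁶) in medium mixed 1:1 with matrigel were implanted into mammary fat pads of female mice. Estradiol pellets (0.025 mg, 90-day release) had been placed s.c. 3 days earlier. Mice were randomized at ~100 mm³ mean tumor volume. Dosing was 40 mg/kg i.p. twice daily for 5 days versus vehicle (10% DMSO, 5% Tween 20, 85% saline). Tumors (calipers) and body weight were measured thrice weekly.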

[2] = test system: PTEN-null U87MG human glioblastoma xenografts; assay: Antitumor activity in human tumor xenograft; type: in vivo, mice; details: 25 mg/kg i.p. × 5 of 7 days
Summary of the method: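 U87MG cells (2 × 10⁶) were injected s.c. into the right flank of 6–8-week-old female […] mice. Mice were randomized at ~100 mm³ mean tumor volume and given test compound i.p. or vehicle (10% DMSO, 5% Tween 20, 85% saline). Body weight and caliper tumor diameters were recorded three times weekly. Volume = 4/3π[(d1+d2)/4]³; tumors were excised and weighed at study end.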

[3] = test system: panel of kinases representative of the human protein kinome; assay: Kinase profiling at 10 µmol/L against panel of kinases; type: biochemical; details: ATP at Km
Summary of the method: (§1)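 Millipore profiling covered 50 human kinases. Test compound was tested at 10 µmol/L, with ATP at the Km of each enzyme. Readout was % kinase activity remaining.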

[4] = test system: LNCaP human prostate cancer cells; assay: 96-hour SRB antiproliferative assay; type: cell-based; details: read-out: GI50 for growth inhibition (mean±SD)
Summary of the method: (§2)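 Cells attached for 36 h before treatment so they were in exponential growth. Test compound came from a 10 mM DMSO stock. Growth was measured by sulforhodamine B staining after 96 h of exposure. GI50 was derived by a previously published method and reported as mean ± SD of 3–5 independent experiments.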

[5] = molecular target: p70S6K (Homo sapiens, UniProt P23443); assay: Kinase enzyme assay; type: biochemical; details: read-out: activity remaining
p70S6K, sequence (P23443 whole entry): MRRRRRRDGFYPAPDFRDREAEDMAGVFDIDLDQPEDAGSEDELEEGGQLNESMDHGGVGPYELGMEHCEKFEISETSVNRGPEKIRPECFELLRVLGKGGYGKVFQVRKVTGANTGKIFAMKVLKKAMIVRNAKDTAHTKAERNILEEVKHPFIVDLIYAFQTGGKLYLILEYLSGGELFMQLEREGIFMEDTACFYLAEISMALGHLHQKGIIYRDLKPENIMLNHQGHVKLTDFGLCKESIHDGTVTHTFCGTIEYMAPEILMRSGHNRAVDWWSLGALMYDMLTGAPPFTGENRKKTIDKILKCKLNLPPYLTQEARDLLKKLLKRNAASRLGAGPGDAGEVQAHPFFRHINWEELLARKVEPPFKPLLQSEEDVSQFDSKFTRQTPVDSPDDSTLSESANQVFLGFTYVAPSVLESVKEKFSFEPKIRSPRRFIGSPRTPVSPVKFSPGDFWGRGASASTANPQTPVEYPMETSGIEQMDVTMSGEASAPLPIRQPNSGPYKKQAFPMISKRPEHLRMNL
Summary of the method: as §1

[6] = molecular target: PKA (Homo sapiens, UniProt P17612); assay: Kinase enzyme assay; type: biochemical; details: read-out: activity remaining
[7] = test system: U87MG human glioblastoma xenografts; assay: Pharmacodynamic AKT biomarker immunoblotting in tumor xenografts; type: in vivo, mice; details: 50 mg/kg i.p. × 4 days
Summary of the method: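 Mice bearing s.c. U87MG xenografts received 50 mg/kg i.p. daily for 4 days. Tumors were harvested 2 and 6 h after the last dose; protein was measured by Bradford and tumors were immunoblotted. Each phosphoprotein/total protein ratio was normalized to GAPDH and expressed relative to vehicle controls (=1.0). Data are mean ± SE of 3–5 determinations.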

[8] = molecular target: Rock-II (Homo sapiens, UniProt O75116); assay: Kinase profiling at 10 µmol/L; type: biochemical; details: read-out: activity remaining
Rock-II, sequence (O75116 whole entry): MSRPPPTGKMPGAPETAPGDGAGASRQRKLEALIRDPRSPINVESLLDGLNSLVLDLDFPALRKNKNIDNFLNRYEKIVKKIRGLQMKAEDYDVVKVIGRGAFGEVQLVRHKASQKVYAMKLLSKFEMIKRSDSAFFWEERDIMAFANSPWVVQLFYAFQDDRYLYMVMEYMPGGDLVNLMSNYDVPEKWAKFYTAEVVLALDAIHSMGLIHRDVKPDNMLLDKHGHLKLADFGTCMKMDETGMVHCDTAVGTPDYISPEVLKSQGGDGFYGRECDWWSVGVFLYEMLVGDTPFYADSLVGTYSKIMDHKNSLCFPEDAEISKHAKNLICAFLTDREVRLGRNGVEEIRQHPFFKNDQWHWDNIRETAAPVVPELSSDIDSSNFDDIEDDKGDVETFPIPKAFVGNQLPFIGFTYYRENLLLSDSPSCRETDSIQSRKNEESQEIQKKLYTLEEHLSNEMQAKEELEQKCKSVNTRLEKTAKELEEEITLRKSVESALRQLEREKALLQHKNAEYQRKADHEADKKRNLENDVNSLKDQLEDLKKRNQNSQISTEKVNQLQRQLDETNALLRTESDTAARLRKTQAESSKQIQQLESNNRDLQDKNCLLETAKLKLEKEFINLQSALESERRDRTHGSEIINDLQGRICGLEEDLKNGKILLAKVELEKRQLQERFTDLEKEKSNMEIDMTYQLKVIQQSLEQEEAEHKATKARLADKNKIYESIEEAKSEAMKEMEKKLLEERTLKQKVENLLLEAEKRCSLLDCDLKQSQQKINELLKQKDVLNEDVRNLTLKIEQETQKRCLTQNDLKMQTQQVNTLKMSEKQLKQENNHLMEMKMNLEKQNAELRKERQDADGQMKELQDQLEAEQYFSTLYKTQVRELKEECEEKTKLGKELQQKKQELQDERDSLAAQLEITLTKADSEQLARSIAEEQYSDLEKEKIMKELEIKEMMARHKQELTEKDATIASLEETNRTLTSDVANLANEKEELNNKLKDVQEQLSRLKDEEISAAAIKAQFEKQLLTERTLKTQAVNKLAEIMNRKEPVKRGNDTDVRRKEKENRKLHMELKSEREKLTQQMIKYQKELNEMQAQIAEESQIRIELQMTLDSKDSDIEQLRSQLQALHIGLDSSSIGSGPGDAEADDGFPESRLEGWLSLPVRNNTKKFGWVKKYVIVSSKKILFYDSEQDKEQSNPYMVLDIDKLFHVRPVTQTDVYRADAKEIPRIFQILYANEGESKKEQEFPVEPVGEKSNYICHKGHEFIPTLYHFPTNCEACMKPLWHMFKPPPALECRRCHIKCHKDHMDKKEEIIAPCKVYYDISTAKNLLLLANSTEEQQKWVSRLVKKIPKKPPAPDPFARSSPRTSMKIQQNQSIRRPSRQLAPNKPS
Summary of the method: as §1

[9] = test system: PC3 and LNCaP prostate cancer cell lines, HCT116 colorectal cancer cells and MCF7 human breast cancer cells; type: cell-based; details: one hour exposure, 3 or 10 µM
Summary of the method: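 PC3, LNCaP, HCT116 and MCF7 cells were exposed for 1 h to 3 or 10 µM test compound. Controls were DMSO and LY294002 (30 µM, 1 h). Lysates were run on 10% Tris-glycine gels, transferred to PVDF and blocked in 5% milk/Tris-NaCl-Tween. Primary antibodies were applied overnight at 4 °C, then HRP secondaries for 1 h, with ECL detection. GAPDH served as loading control.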

[10] = test system: U87MG human glioblastoma cells; assay: Immunoblotting of AKT biomarkers and cell cycle proteins; type: cell-based
Summary of the method: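 U87MG cells were exposed for 1 h to increasing test-compound concentrations, or to one fixed concentration sampled at intervals up to 48 h. Controls were DMSO and LY294002 (30 µM, 1 h). Phospho and total AKT, GSK3β, PRAS40, FOXO1/3a, S6RP, cyclin D1, p21 and p27 were immunoblotted (10% Tris-glycine gels, PVDF, overnight 4 °C primaries, ECL). GAPDH served as loading control.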

[11] = Pharmacokinetics after single dose of 25 mg/kg; type: in vivo, mice
Summary of the method: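 Mice bearing HCT116 xenografts received a single 25 mg/kg dose i.v., i.p. or p.o. Plasma and tumor were sampled over time, 3–5 mice per time point. Drug was extracted with methanol and quantified by LC-MS on a Synergi-Polar RP column (0.1% formic acid/methanol gradient, 0.6 ml/min, 12 min). Data are mean ± SE.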

[12] = test system: PTEN-null U87MG human glioblastoma cells; assay: Flow cytometry cell cycle analysis; type: cell-based
[13] = molecular target: CHK2 (Homo sapiens, UniProt O96017); assay: Kinase profiling at 10 µmol/L; type: biochemical; details: read-out: activity remaining
CHK2, sequence (O96017 whole entry): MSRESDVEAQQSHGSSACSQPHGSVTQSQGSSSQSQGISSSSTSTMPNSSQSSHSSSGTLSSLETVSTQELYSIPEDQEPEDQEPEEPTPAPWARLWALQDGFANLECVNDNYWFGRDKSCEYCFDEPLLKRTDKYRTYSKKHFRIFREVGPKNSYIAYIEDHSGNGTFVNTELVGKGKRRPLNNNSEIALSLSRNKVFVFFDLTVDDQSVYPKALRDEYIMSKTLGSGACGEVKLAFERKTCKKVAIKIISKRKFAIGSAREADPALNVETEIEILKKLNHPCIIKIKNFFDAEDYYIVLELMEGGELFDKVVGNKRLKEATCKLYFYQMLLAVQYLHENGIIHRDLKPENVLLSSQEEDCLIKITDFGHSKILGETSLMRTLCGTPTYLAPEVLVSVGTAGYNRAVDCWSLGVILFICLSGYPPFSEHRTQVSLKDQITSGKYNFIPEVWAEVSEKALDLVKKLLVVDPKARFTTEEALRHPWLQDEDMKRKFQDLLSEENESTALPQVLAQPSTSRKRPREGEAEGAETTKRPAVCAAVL
Summary of the method: as §1

[14] = test system: PC3 human prostate cancer cells; assay: 96-hour SRB antiproliferative assay; type: cell-based; details: read-out: GI50 for growth inhibition (mean±SD)
Summary of the method: as §2

[15] = test system: U87MG human glioblastoma cells; assay: 96-hour SRB antiproliferative assay; type: cell-based; details: U-87 MG, read-out: GI50 for growth inhibition (mean±SD)
Summary of the method: as §2

weight loss [2]: no weight loss | cross-reactivity with 47 other kinases [3]: minimal cross-reactivity | GI50 [4]: 350 nM | remaining activity at 10 µM [5]: < 25% | remaining activity at 10 µM [6]: < 25% | remaining activity at 10 µM [8]: < 25% | peak tumor concentration ([11]; 25 mg/kg i.p., HCT116 human colon tumor xenograft): 8 µM | AUC0-∞ tumor ([11]; 25 mg/kg i.p., HCT116 tumor xenograft): 25.8 µMh | administered dose recovered unaltered in urine ([11]; 25 mg/kg i.p., after 24 hours (data not shown)): 0.23% | AUC0-∞ plasma ([11]; 25 mg/kg i.p., mice): 1.3 µMh | AUC0-∞ plasma ([11]; 25 mg/kg i.v., mice): 4.6 µMh | peak concentration in plasma ([11]; 25 mg/kg i.v., mice): 6.4 µM | peak plasma concentration ([11]; 25 mg/kg p.o., mice): 0.43 µM | remaining activity at 10 µM [13]: < 25% | GI50 [14]: 1900 nM | GI50 [15]: 6300 nM
SMILES: NC1(Cc2ccc(Cl)cc2)CCN(c2ncnc3[nH]ccc23)CC1 [CCT128930, 4-(4-chlorobenzyl)-1-(7H-pyrrolo[2,3-d]pyrimidin-4-yl)piperidin-4-amine]
antitumor effect [1]: complete growth arrest | body weight nadir, % of the initial body weight ([1]; day 15 of treatment): 94.8% | phosphorylation of Ser9 GSK3β ([7]; 2 and 6 hours (P<0.001 and P<0.01)): significant decreases | phosphorylation of Ser235/236 S6RP ([7]; 2 and 6 hours (P<0.05 and P<0.01)): significant decreases | phosphorylation of Thr246 PRAS40 ([7]; 2 and 6 hours (P<0.05 and P<0.05)): significant decreases | Ser473 phosphorylation on AKT ([7]; 2 and 6 hours after last dose (P<0.001 and P<0.01)): significant increase | pSer473 AKT [9]: induction | pSer9 GSK3β ([9]; all four cell lines): Decreased phosphorylation | pSer240/244 S6RP ([9]; all four cell lines): decreased | cyclin D1 over time ([10]; 18.9 μM): decreased after 8 hours | pSer473 AKT over time ([10]; 18.9 μM (3× GI50), after 30 minutes, sustained for 48 hours): increase in phosphorylation | pThr32 FOXO3a phosphorylation ([10]; 18.9 μM, after one hour exposure): marked decrease | pSer235/236 S6RP signal over time ([10]; 18.9 μM, decrease at 30 minutes): complete loss after 2 hours | pSer240/244 S6RP signal over time ([10]; 18.9 μM, decreased from 4 hours): abolished after 8 hours | pSer9 GSK3β phosphorylation over time ([10]; 18.9 μM, from 30 minutes, sustained at least 24 hours, recovery at 48 hours): rapid and profound loss | pThr246 PRAS40 over time ([10]; 18.9 μM, from 30 minutes, sustained throughout 48 hours): marked loss in phosphorylation | CDK inhibitor p27 over time ([10]; 18.9 μM, from 2 hours): induction | exposure sufficient to markedly inhibit phosphorylation of GSK3β, S6RP, FOXO1 and PRAS40 ([10]; 1 hour): 5 to 10 µM | concentration decreasing cyclin D1 expression ([10]; 1 h treatment): ≥ 40 µM | concentration inhibiting direct substrates of AKT (Ser9 GSK3β, pThr246 PRAS40 and pT24 FOXO1/p32 FOXO3a) ([10]; 1 h treatment): ≥ 5 μM | concentration inhibiting downstream target pSer235/236 S6RP ([10]; 1 h treatment): ≥ 10 μM | effect on pSer240/244 S6RP ([10]; 1 h treatment, increasing concentrations): minimal effects | concentration up to which AKT phosphorylation at serine 473 is induced ([10]; 1 h treatment, decrease at higher concentrations): up to 20 μM | apoptosis as measured by PARP cleavage ([10]; after CCT128930 treatment (Supplementary Figure 2)): increase | G2/M cells ([12]; 1 × GI50, 24 hours, DMSO control 16.7%): 18.9% | S phase cells ([12]; 1 × GI50, 24 hours, DMSO control 32.3%): 13.2% | G0/G1 phase cells ([12]; 1 × GI50, 24 hours, DMSO control 46.4%): 63.2% | G2/M phase cells ([12]; 3 × GI50 (18.9µM), 24 hours, DMSO control 17.8%): 30.5% | S phase cells ([12]; 3 × GI50 (18.9µM), 24 hours, DMSO control 36.6%): 2.0% | G0/G1 phase cells ([12]; 3 × GI50 (18.9µM), 24 hours, DMSO control 43.6%): 64.8%
